# UCH37 DUB inh: human UCH37 deubiquitinating enzyme inhibition | Q9Y5K5 | purified proteasome/UCH37, Ub-AMC cleavage fluorescence | inhibition, % (no concentration beside the values) | hit rate 0.33% among 330,000 | AID 588478;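 active = mean inhibition over replicate wells above about 20%, limit read from the data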;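 note: 0% = compound-free wells with enzyme and 100% = wells lacking proteasome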
# Target sequence (Q9Y5K5 whole entry, looked up): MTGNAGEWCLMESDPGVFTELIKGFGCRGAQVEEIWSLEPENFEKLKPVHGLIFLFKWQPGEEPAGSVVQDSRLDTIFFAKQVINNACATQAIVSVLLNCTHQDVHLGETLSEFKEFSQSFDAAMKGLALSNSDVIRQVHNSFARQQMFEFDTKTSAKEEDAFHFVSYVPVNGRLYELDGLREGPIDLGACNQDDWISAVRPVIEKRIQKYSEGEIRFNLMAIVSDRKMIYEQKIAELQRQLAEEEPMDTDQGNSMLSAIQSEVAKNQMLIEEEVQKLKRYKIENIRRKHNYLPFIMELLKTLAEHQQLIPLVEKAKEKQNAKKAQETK
#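 assay system = human UCH37 enzyme supplied as purified proteasome complex | amount = proteasome at 0.15 nM in the dispensed enzyme solution | schedule = 30 min compound-proteasome preincubation then 25 min substrate reaction, room temperature | measured by = fluorescence, ex 355 nm, em 460 nm | benchmarks = no-proteasome wells (full inhibition) and compound-free wells (no inhibition)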
# PREPL inhibitor: inhibitors of human prolyl oligopeptidase-like enzyme PREPL | Q4J6C6 | recombinant PREPL, fluorescence polarization activity-based probe | inhibition, % at 5.96 µM | hit rate 0.68% among 320,000 | AID 2751; in the data active = inhibition above about 43%;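 note: 0% = enzyme with DMSO and 100% = wells lacking enzyme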
# PP5 inh: blocks human protein phosphatase 5 activity; P53041; purified PP5c, OMFP substrate fluorescence; inhibition, % at 6.7 µM; hit rate 0.18% among 320,000;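 active = inhibition above the campaign's mean inhibition across all tested compounds plus 3 SD, cut at about 9.5% in these data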;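 note: 0% = DMSO only and 100% = 100 µM cantharidin control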
# UBC13 inh: blocks human UBC13 polyubiquitin chain formation; P61088; AID 485273; TR-FRET; inhibition, % at 20 µM; hit rate 0.47% among 330,000; in the data active = inhibition above about 45%, passing the limit was not always enough
# Fh CTSL1 inh: blocks F. hepatica cathepsin L1 in PFM18AAP counter-screen; recombinant F. hepatica cathepsin L1, Z-Leu-Arg-MCA fluorescence; inhibition, % at 5.96 µM; hit rate 0.49% among 300,000;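 active = inhibition above the mean of all tested compounds plus 3 SD, set per screening campaign, cut at about 17% in these data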;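 note: 0% = plate median of test compound wells and 100% = 1 µM Z-Phe-Ala-diazomethylketone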
# PP1 inh: PP1-alpha (human) inhibition in PP5 counter-screen | purified PP1alpha, OMFP fluorescence | inhibition, % at 6.7 µM | hit rate 0.9% among 320,000 | AID 2235 | P62136;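 active = inhibition above the mean inhibition of all tested compounds plus 3 SD, computed separately for each screening campaign, cut at about 15% in these data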
# Numbers without * were called inactive; ? = inconclusive; / = no result given. An excerpt weighted towards active compounds, which were near 2.3% of everything screened.
SMILES,UCH37 DUB inh,PREPL inhibitor,PP5 inh,UBC13 inh,Fh CTSL1 inh,PP1 inh
COc1ccc(N(CC(=O)NN=C(C)c2ccc(C)cc2)S(=O)(=O)c2ccccc2)cc1,3,/,/,/,/,/
Cc1ccc(C(=O)Nc2nnc(CC(=O)N/N=C/c3ccncc3)s2)cc1,/,-11,2,-9,-1,15*
CCOc1cc(/C=C2\C(=N)N3N=C(S(C)(=O)=O)SC3=NC2=O)ccc1OCCOc1cccc(OC)c1,-1,2,2,-14,2,12
Cc1ccc(-n2c(C)cc(C=NNC(=O)CC(=O)NC(C)C)c2C)cc1,3,/,/,/,/,/
C#CCOCCOCCOCCNc1nc(N2CCN(C(=O)CCCCCCCCCCNC(=O)[C@H]([C@@H](C)CC)n3cc(CCCCN=C(N)N)nn3)CC2)nc(N2CCN(C(=O)CCCCCCCCCCNC(=O)[C@H]([C@@H](C)CC)n3cc(CCCCN=C(N)N)nn3)CC2)n1,/,68*,9,126*,1,74*
Cn1c(=O)c2cc(S(=O)(=O)NC(Cc3ccccc3)C(=O)NCc3ccco3)ccc2n(C)c1=O (stereo not given),3,3,-1,0,31*,-5
Cc1c(N)cccc1[N+](=O)[O-],4,25,2,5,/,-2
O=C(CSc1ccccc1)N1CCN(c2ccc(F)cc2)CC1,2,-22,-2,8,17*,-1
Cn1c(Cl)c(C=NOC(=O)C(C)(C)C)c2ccccc21,2,/,/,/,/,/
CC(N=Nc1nc2ccccc2s1)=NNc1ccccc1O,1,/,/,/,/,/
Cc1ccc(C2=N/C(=C\c3c(C)nn(-c4ccccc4)c3N3CCCC3)C(=O)O2)cc1,3,4,1,-33,55*,-2
O=C(COC(=O)c1ccccc1O)NC(=O)NCc1ccccc1,-7,/,/,?,/,/
O=C1C(SCCO)=C(SCCO)C(=O)c2ccccc21,/,30,9,-124,79*,4
CCOC(=O)/C(=C/C1=CC(=C/N(C)C)/C(=O)O1)C(C)=O,22*,-3,1,-78,4,1
CC(=O)c1cccc(OCc2cc(C(=O)NCCC3=CCCCC3)no2)c1,22*,1,1,4,4,0
S=c1[nH]nc(-c2cccnc2)n1N=C/C=C/c1ccco1,14,/,/,/,/,/
O=C(O)c1ccc2c(=O)n(Cc3ccccc3)c(SCc3ccc([N+](=O)[O-])cc3)nc2c1,2,-14,3,-3,2,18*
CCN1C(=NCCc2ccccn2)N[C@@H](c2cccc(C(F)(F)F)c2)C(C(=O)OC)=C1C,4,19,/,14,/,/
O=C(NNC1=NS(=O)(=O)c2ccccc21)c1ccccc1,9,-1,1,-7,8,-8
CCc1nnc(NC(=O)C2Cc3ccccc3CN2S(=O)(=O)c2c(C)c(C)cc(C)c2C)s1 (stereo not given),-1,1,4,-11,1,17*
CC(=O)N1c2ccc(S(=O)(=O)N3CCCC3C(=O)Nc3ccc(C)cc3)cc2CC1C (stereo not given),1,0,3,3,19*,1
N#C/C(=C/c1ccc(-c2cc(C(=O)O)cc(C(=O)O)c2)o1)c1nc2ccccc2s1,28*,0,-1,-70,7,10
COc1ccc2c(C(=O)CCl)c[nH]c2c1,1,1,-3,13,36*,-6
O=C(NN=Cc1cccs1)C(=O)Nc1cccc(Cl)c1,6,/,/,/,/,/
O=C(NN=Cc1cccc([N+](=O)[O-])c1)c1ccc(COc2ccccc2-c2ccccc2)cc1,6,/,/,/,/,/
SMILES,UCH37 DUB inh,PREPL inhibitor,PP5 inh,UBC13 inh,Fh CTSL1 inh,PP1 inh
CC(=O)n1cc([C@@H]2C=C(C(=O)NCc3ccccc3)O[C@H](OCc3ccc(CO)cc3)C2)c2ccccc21,5,-38,-1,-10,0,-1
COc1ccc(C=NNC(=O)c2cc(O)c(O)c(O)c2)cc1Cn1cc([N+](=O)[O-])cn1,10,/,/,/,/,/
NC(=S)N/N=C/c1ccc(Br)o1,/,2,-2,-6,17*,-3
Cc1nn(C(=O)CN2C(=O)c3ccccc3C2=O)c(C)c1Br,28*,10,1,-1,6,-2
Cc1ccc(S(=O)(=O)Oc2ccc(C)cc2C=N/N=C2\NC(=O)C(C)S2)cc1 (stereo not given),7,/,/,/,/,/
COc1ccc(CCNC(=O)CSc2ncc(C(=O)Nc3ccccc3)c(=O)n2C)cc1,5,-3,-3,36,1,-4
CCOC(=O)/C(C#N)=N\Nc1cc(Cl)ccc1OC,/,-2,1,2,32*,-5
N/C(=N\OS(=O)(=O)c1ccc(Cl)cc1)c1ccncc1,3,1,-1,-7,24*,-3
O=C(O)c1ccc(-n2nnc3ccccc32)c([N+](=O)[O-])c1,5,6,1,-9,-2,2

# Source: PubChem BioAssay
